Assay results: ChEMBL document CHEMBL4130485, “Inhibitors of Yellow Fever Virus replication based on 1,3,5-triphenyl-4,5-dihydropyrazole scaffold: Design, synthesis and antiviral evaluation” (Eur J Med Chem, 2017)

Legend:
[1] = Cytotoxicity against African green monkey Vero 76 cells assessed as decrease in cell viability after 48 to 96 hrs by MTT assay; assay type: cell-based; details: chlorocebus sabaeus
How it was run: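 Vero 76 cells seeded at 5×10^5 cells/mL in D-MEM with 10% FBS and incubated with serial compound dilutions at 37 °C, 5% CO2. Viability read by MTT after 48–96 h. CC50 by linear regression versus untreated controls.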

[2] = Selectivity index, ratio of CC50 for African green monkey Vero 76 cells to EC50 for Human coxsackievirus B5 Faulkner; assay type: toxicity; details: read-out: Ratio CC50/EC50
How it was run: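 Selectivity index calculated as Vero 76 CC50 (MTT) divided by CVB-5 plaque-reduction EC50.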

[3] = Antiviral activity against Human enterovirus B Faulkner ATCC VR 185 infected in African green monkey Vero 76 cells assessed as protection against virus-induced cytopathic effect after 3 days by crystal violet staining-based plaque reduction assay; assay type: functional, cell-based; details: Faulkner ATCC VR 185, Vero 76, 72 h
[4] = system: Enterovirus C; assay: Antiviral activity against Enterovirus C Sabin […] infected in African green monkey Vero 76 cells assessed as protection against virus-induced cytopathic effect after 2 days by crystal violet staining-based plaque reduction assay; assay type: functional, organism-based; details: Vero 76, 48 h
[5] = system: Vesicular stomatitis Indiana virus; assay: Antiviral activity against Vesicular stomatitis virus Indiana ATCC VR 158 infected in African green monkey Vero 76 cells assessed as protection against virus-induced cytopathic effect after 2 days by crystal violet staining-based plaque reduction assay; assay type: functional, organism-based; details: ATCC VR 158, Vero 76, 48 h
[6] = system: Yellow fever virus; assay: Potency index, ratio of azauridine EC50 to compound EC50 for Yellow fever virus 17D vaccine (Stamaril Pasteur J07B01); assay type: functional
[7] = system: Bovine viral diarrhea virus 1; assay: Antiviral activity against Bovine viral diarrhea virus NADL ATCC VR 534 infected in bovine MDBK cells assessed as protection against virus-induced cytopathic effect after 3 to 4 days by MTT assay; assay type: functional, organism-based, Bovine viral diarrhea virus 1-NADL; details: Bovine viral diarrhea virus isolates and strains, ATCC VR 534, MDBK
How it was run: (§1)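 BHK-21 cells (MDBK for BVDV) seeded at 5×10^4 (BHK) or 3×10^4 (MDBK) cells/well and grown overnight to confluence. Infected at m.o.i. 0.01 in maintenance MEM-Earle with 0.5% inactivated FBS. Serial compound dilutions added 2 h later (final 100, 20, 4, 0.8 µM; DMSO ≤0.1%). Viability read by MTT after 3–4 days at 37 °C. EC50 obtained by linear regression against untreated controls; mean of three determinations.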

[8] = system: Vaccinia virus; assay: Antiviral activity against Vaccinia virus Lister ATCC VR 1549 infected in African green monkey Vero 76 cells assessed as protection against virus-induced cytopathic effect after 3 days by crystal violet staining-based plaque reduction assay; assay type: functional, organism-based; details: Orthopoxvirus vaccinia, ATCC VR 1549, Vero 76, 72 h
[9] = Selectivity index, ratio of CC50 for golden hamster BHK21 cells to EC50 for Yellow fever virus 17D; assay type: toxicity; details: read-out: Ratio CC50/EC50
How it was run: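 Selectivity index calculated as BHK-21 CC50 divided by YFV EC50, both from MTT assays.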

[10] = system: West Nile virus; assay: Antiviral activity against West Nile virus clinical isolate infected in golden hamster BHK21 cells assessed as protection against virus-induced cytopathic effect after 3 to 4 days by MTT assay; assay type: functional, organism-based; details: BHK-21; how it was run: as §1
[11] = system: Mammalian orthoreovirus 1; assay: Antiviral activity against Reovirus 1 infected in golden hamster BHK21 cells assessed as protection against virus-induced cytopathic effect after 3 to 4 days by MTT assay; assay type: functional, organism-based; details: Mammalian orthoreovirus 1, BHK-21; how it was run: as §1
[12] = system: dengue virus type 2; assay: Antiviral activity against Dengue virus type 2 clinical isolate infected in golden hamster BHK21 cells assessed as protection against virus-induced cytopathic effect after 3 to 4 days by MTT assay; assay type: functional, organism-based; details: BHK-21; how it was run: as §1
[13] = system: Human immunodeficiency virus 1; assay: Antiviral activity against HIV1 3B infected in human MT4 cells assessed as protection against virus-induced cytopathic effect after 4 days by MTT assay; assay type: functional, organism-based; details: Human immunodeficiency virus 1, 3B, MT4, 96 h
How it was run: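 MT-4 cells (1×10^4/well) in RPMI with serial compound dilutions, infected with 100 CCID50 HIV-1 (m.o.i. 0.01). Viability read by MTT after 4 days at 37 °C. EC50 for 50% protection from cytopathicity obtained by linear regression versus untreated controls; mean of three determinations.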

[14] = Cytotoxicity against bovine MDBK cells assessed as decrease in cell viability after 72 hrs by MTT assay; assay type: cell-based, Bos taurus; details: cattle
How it was run: (§2)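 Uninfected MDBK (6×10^5 cells/mL, 10% horse serum) or BHK (1×10^6 cells/mL, 10% FBS) cells in MEM-Earle with serial compound dilutions at 37 °C, 5% CO2, run in parallel with the antiviral assays. Viability read by MTT after 72 h. CC50 by linear regression; mean of three determinations.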

[15] = system: Human alphaherpesvirus 1; assay: Antiviral activity against Human herpesvirus 1 KOS ATCC VR 1493 infected in African green monkey Vero 76 cells assessed as protection against virus-induced cytopathic effect after 3 days by crystal violet staining-based plaque reduction assay; assay type: functional, organism-based; details: Human alphaherpesvirus 1, KOS, Vero 76, 72 h
[16] = Cytotoxicity against golden hamster BHK21 cells assessed as decrease in cell viability after 72 hrs by MTT assay; assay type: cell-based, Mesocricetus auratus, BHK-21; how it was run: as §2
[17] = Cytotoxicity against human MT4 cells assessed as decrease in cell viability after 96 hrs by MTT assay; assay type: cell-based
How it was run: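 Exponentially growing MT-4 cells seeded at 1×10^5 cells/mL in RPMI-1640 with 10% FBS and incubated with serial compound dilutions at 37 °C, 5% CO2. Viability read by MTT after 96 h. CC50 by linear regression versus untreated controls.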

[18] = system: Yellow fever virus; assay: Antiviral activity against Yellow fever virus 17D vaccine (Stamaril Pasteur J07B01) infected in golden hamster BHK21 cells assessed as protection against virus-induced cytopathic effect after 3 to 4 days by MTT assay; assay type: functional, organism-based; details: BHK-21; how it was run: as §1
[19] = system: Human orthopneumovirus; assay: Antiviral activity against Human respiratory syncytial virus A2 ATCC VR 1540 infected in African green monkey Vero 76 cells assessed as protection against virus-induced cytopathic effect after 5 days by crystal violet staining-based plaque reduction assay; assay type: functional, organism-based; details: ATCC VR 1540, Vero 76, 120 h

Row | SMILES | CC50 [1] [µM] | selectivity ratio [2] | EC50 [3] [µM] | EC50 [4] [µM] | EC50 [5] [µM] | Ratio EC50 [6] | EC50 [7] [µM] | EC50 [8] [µM] | selectivity ratio [9] | EC50 [10] [µM] | EC50 [11] [µM] | EC50 [12] [µM] | EC50 [13] [µM] | CC50 at 72 h [14] [µM] | EC50 [15] [µM] | CC50 at 72 h [16] [µM] | CC50 at 96 h [17] [µM] | EC50 [18] [µM] | EC50 [19] [µM]
1 | Cc1cc(CCCOc2c(C)cc(-c3noc(C(F)(F)F)n3)cc2C)on1 [PLECONARIL] | 83 | 16000 | 0.005 | 2.7 | – | – | – | – | – | – | – | – | – | – | – | – | – | – | –
2 | Cc1ccccc1C1CC(c2ccccc2)=NN1c1ccc(S(N)(=O)=O)cc1 (stereo unspecified) | 24 | – | > 24 | > 24 | > 24 | 10 | > 18 | > 24 | 6.4 | > 14 | > 14 | > 14 | > 43 | 18 | > 24 | 14 | 43 | 2.2 | > 24
3 | Cc1ccc(C2CC(c3ccccc3)=NN2c2ccc(S(N)(=O)=O)cc2)cc1 (stereo unspecified) | 20 | – | > 20 | > 20 | > 20 | 10 | > 32 | > 20 | 3.6 | > 8 | > 7 | > 8 | > 40 | 32 | > 20 | 7 to 8 | 40 | 2.2 | > 20
4 | NS(=O)(=O)c1ccc(N2N=C(c3ccc(Oc4ccccc4)cc3)CC2c2ccccc2F)cc1 (stereo unspecified) | 96 | 13.7 | 7 | > 96 | > 96 | 10 | > 36 | > 96 | 17.9 | > 34 | > 32 | > 34 | > 36 | 36 | > 96 | 32 to 34 | 36 | 1.9 | > 96
5 | NS(=O)(=O)c1ccc(N2N=C(c3ccccc3)CC2c2cccc(Cl)c2)cc1 (stereo unspecified) | 21 | – | > 21 | > 21 | > 21 | 10 | > 2 | > 21 | 3.6 | > 9 | > 8 | > 9 | 10 | 2 | > 21 | 8 to 9 | 41 | 2.5 | > 21
6 | NS(=O)(=O)c1ccc(N2N=C(c3ccc(Oc4ccccc4)cc3)CC2c2cccc(F)c2)cc1 (stereo unspecified) | 28 | 6.7 | 4.2 | > 28 | > 28 | 10 | > 12 | > 28 | 5.6 | > 10 | > 11 | > 10 | > 25 | 12 | > 28 | 10 to 11 | 25 | 1.8 | > 28
7 | NS(=O)(=O)c1ccc(N2N=C(c3ccccc3)CC2c2ccccc2Cl)cc1 (stereo unspecified) | 26 | – | > 26 | > 26 | > 26 | 10 | > 9 | > 26 | 5.8 | > 14 | > 13 | > 14 | > 44 | 9 | > 26 | 13 to 14 | 44 | 2.4 | > 26
8 | Cc1ccccc1C1CC(c2ccc(OCc3ccccc3)cc2)=NN1c1ccc(S(N)(=O)=O)cc1 (stereo unspecified) | 100 | – | > 100 | > 100 | > 100 | 10 | > 100 | > 100 | 12.2 | > 22 | > 20 | > 22 | > 100 | > 100 | > 100 | 20 to 22 | ≥ 100 | 1.8 | > 100
9 | NS(=O)(=O)c1ccc(N2N=C(c3ccc(Oc4ccccc4)cc3)CC2c2ccc(F)cc2)cc1 (stereo unspecified) | 25 | 4.2 | 6 | > 25 | > 25 | 10 | > 6 | > 25 | 5 | > 9 | > 8 | > 9 | > 33 | 6 | > 25 | 8 to 9 | 33 | 1.8 | > 25
